Data taken from ChEMBL document CHEMBL4229468, “Novel cinnamaldehyde-based aspirin derivatives for the treatment of colorectal cancer” (Bioorg Med Chem Lett, 2018).

Key:
[1] = tested on: HCT-8; test: Antiproliferative activity against human HCT8 cells after 72 hrs by MTT assay; type: functional, cell-based; conditions: HCT-8, 72 h
How it was run: (§1)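 MTT proliferation assay (details in supplement); positive control 5-FU; mixture comparator ASA + CA physical mixture at 1:1 mole ratio; IC50 = concentration inhibiting 50% of proliferation; mean ± SD from three independent experiments.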

[2] = tested on: HCT-8; test: Antiproliferative activity against human HCT8 cells after 72 hrs in presence of aspirin by MTT assay; type: functional, cell-based; conditions: HCT-8, 72 h
How it was run: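 MTT proliferation assay in HCT-8 colorectal cancer cells, run on a physical mixture with aspirin at a 1:1 mole ratio. IC50 is the concentration inhibiting 50% of cell proliferation, given as the mean ± SD of three independent experiments.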

[3] = tested on: DLD-1; test: Antiproliferative activity against human DLD1 cells after 72 hrs by MTT assay; type: functional, cell-based; conditions: DLD-1, 72 h
How it was run: (§2)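 MTT proliferation assay on colorectal cancer (DLD-1) or non-tumorigenic colon (CCD841) cells. IC50 is the drug concentration inhibiting 50% of cell proliferation, given as the mean ± SD of three independent experiments.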

[4] = tested on: CCD-841CoN; test: Antiproliferative activity against human CCD-841-CoN cells after 72 hrs by MTT assay; type: cell-based; how it was run: as §2
[5] = tested on: HCT-8; test: Antiproliferative activity against human HCT8 cells after 72 hrs in presence of cinnamaldehyde by MTT assay; type: functional, cell-based; conditions: HCT-8, 72 h; how it was run: as §1
[6] = tested on: HCT-8; test: Potency index, ratio of 5-FU IC50 to test compound IC50 for human HCT8 cells; type: functional
[7] = Selectivity index, ratio of IC50 for human CCD-841-CoN cells to IC50 for human HCT8 cells; type: toxicity; conditions: CCD-841-CoN cells versus HCT8 cells, read-out: Ratio IC50
[8] = Selectivity index, ratio of IC50 for human CCD-841-CoN cells to IC50 for human DLD1 cells; type: toxicity; conditions: CCD-841-CoN cells versus DLD1 cells, read-out: Ratio IC50
How it was run: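 MTT IC50 in DLD-1 and non-tumorigenic CCD841 colon cells; IC50 = concentration inhibiting 50% proliferation; mean ± SD, three independent experiments.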

[9] = tested on: HCT-8; test: Antitumor activity against human HCT8 cells xenografted in BALB/c nude mouse assessed as tumor weight at 60 mg/kg, ip administered daily for 32 days measured every 4 days during compound dosing relative to control; type: functional
How it was run: (§3)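 HCT-8 cells inoculated subcutaneously; after solid tumours established, mice randomized to daily intraperitoneal dosing at 60 mg/kg or vehicle Tween 80/PBS (5:95) for 32 consecutive days; tumour volume, tumour weight and body weight recorded; n = 6 per group; mean ± SD; P vs vehicle.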

[10] = tested on: Mus musculus; test: Toxicity in BALB/c nude mouse xenografted with human HCT8 cells assessed as change in body weight at 60 mg/kg, ip administered daily for 32 days; type: organism-based; conditions: in vivo, 768 h; how it was run: as §3
[11] = tested on: HCT-8; test: Cell cycle arrest in human HCT8 cells assessed as accumulation at G1 phase after 24 hrs by propidium iodide staining-based flow cytometric method; type: functional
[12] = tested on: HCT-8; test: Cell cycle arrest in human HCT8 cells assessed as accumulation at G1 phase at 3 uM after 24 hrs by propidium iodide staining-based flow cytometric method (reference value: 40.05%); type: functional
[13] = tested on: HCT-8; test: Cell cycle arrest in human HCT8 cells assessed as accumulation at S phase at 3 uM after 24 hrs by propidium iodide staining-based flow cytometric method (reference value: 36.19%); type: functional
[14] = tested on: HCT-8; test: Cell cycle arrest in human HCT8 cells assessed as accumulation at G2 phase at 3 uM after 24 hrs by propidium iodide staining-based flow cytometric method (reference value: 23.77%); type: functional
[15] = tested on: HCT-8; test: Cell cycle arrest in human HCT8 cells assessed as accumulation at G1 phase at 6 uM after 24 hrs by propidium iodide staining-based flow cytometric method (reference value: 40.05%); type: functional
[16] = tested on: HCT-8; test: Cell cycle arrest in human HCT8 cells assessed as accumulation at S phase at 6 uM after 24 hrs by propidium iodide staining-based flow cytometric method (reference value: 36.19%); type: functional
[17] = tested on: HCT-8; test: Cell cycle arrest in human HCT8 cells assessed as accumulation at G2 phase at 6 uM after 24 hrs by propidium iodide staining-based flow cytometric method (reference value: 23.77%); type: functional
[18] = tested on: HCT-8; test: Cell cycle arrest in human HCT8 cells assessed as accumulation at G1 phase at 12 uM after 24 hrs by propidium iodide staining-based flow cytometric method (reference value: 40.05%); type: functional
[19] = tested on: HCT-8; test: Cell cycle arrest in human HCT8 cells assessed as accumulation at S phase at 12 uM after 24 hrs by propidium iodide staining-based flow cytometric method (reference value: 36.19%); type: functional
[20] = tested on: HCT-8; test: Cell cycle arrest in human HCT8 cells assessed as accumulation at G2 phase at 12 uM after 24 hrs by propidium iodide staining-based flow cytometric method (reference value: 23.77%); type: functional
[21] = tested on: HCT-8; test: Induction of apoptosis in human HCT8 cells after 24 hrs by annexin V-FITC/propidium iodide staining-based flow cytometric method; type: functional, cell-based
[22] = tested on: HCT-8; test: Induction of apoptosis in human HCT8 cells assessed as early apoptotic cells at 3 uM after 24 hrs by annexin V-FITC/propidium iodide staining-based flow cytometric method (reference value: 0.25%); type: functional
[23] = tested on: HCT-8; test: Induction of apoptosis in human HCT8 cells assessed as early apoptotic cells at 6 uM after 24 hrs by annexin V-FITC/propidium iodide staining-based flow cytometric method (reference value: 0.25%); type: functional
[24] = tested on: HCT-8; test: Induction of apoptosis in human HCT8 cells assessed as early apoptotic cells at 12 uM after 24 hrs by annexin V-FITC/propidium iodide staining-based flow cytometric method (reference value: 0.25%); type: functional
[25] = tested on: HCT-8; test: Induction of apoptosis in human HCT8 cells assessed as early apoptotic cells at 6 uM after 24 hrs in presence of ROS scavenger NAC by annexin V-FITC/propidium iodide staining-based flow cytometric method (reference value: 0.25%); type: functional
[26] = tested on: HCT-8; test: Induction of apoptosis in human HCT8 cells assessed as late apoptotic cells at 6 uM after 24 hrs in presence of ROS scavenger NAC by annexin V-FITC/propidium iodide staining-based flow cytometric method (reference value: 5.42%); type: functional
[27] = tested on: HCT-8; test: Induction of apoptosis in human HCT8 cells assessed as upregulation of cleaved caspase-3 levels after 24 hrs by Western blot method; type: functional, cell-based
How it was run: (§4)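 Cells treated 24 h with 0, 3, 6, 12 μM or control (0.1% DMSO); whole-cell lysates immunoblotted for cleaved caspase 3 and PARP.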

[28] = tested on: HCT-8; test: Induction of apoptosis in human HCT8 cells assessed as upregulation of cleaved PARP levels after 24 hrs by Western blot method; type: functional, cell-based; how it was run: as §4
[29] = tested on: HCT-8; test: Induction of reactive oxygen species formation in human HCT8 cells at 3 uM after 24 hrs by DCFH-DA dye-based flow cytometric method (reference value: 3.67%); type: functional
How it was run: (§5)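 Cells treated 24 h with 0, 3, 6 or 12 μM, stained with fluorogenic 2',7'-dichlorofluorescin diacetate; ROS level read by flow cytometry.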

[30] = tested on: HCT-8; test: Induction of reactive oxygen species formation in human HCT8 cells at 6 uM after 24 hrs by DCFH-DA dye-based flow cytometric method (reference value: 3.67%); type: functional; how it was run: as §5
[31] = tested on: HCT-8; test: Induction of reactive oxygen species formation in human HCT8 cells at 12 uM after 24 hrs by DCFH-DA dye-based flow cytometric method (reference value: 3.67%); type: functional; how it was run: as §5
[32] = tested on: HCT-8; test: Induction of apoptosis in human HCT8 cells assessed as late apoptotic cells at 3 uM after 24 hrs by annexin V-FITC/propidium iodide staining-based flow cytometric method (reference value: 2.40%)
[33] = tested on: HCT-8; test: Induction of apoptosis in human HCT8 cells assessed as late apoptotic cells at 6 uM after 24 hrs by annexin V-FITC/propidium iodide staining-based flow cytometric method (reference value: 2.40%)
[34] = tested on: HCT-8; test: Induction of apoptosis in human HCT8 cells assessed as late apoptotic cells at 12 uM after 24 hrs by annexin V-FITC/propidium iodide staining-based flow cytometric method (reference value: 2.40%)

## CC(=O)Oc1ccccc1C(=O)Oc1ccccc1/C=C/C=O
[1]
  IC50: 20.3 µM

## O=C/C=C/c1ccccc1 [CINNAMALDEHYDE]
[1]
  IC50: 29.4 µM
[2]
  IC50: 15.6 µM

## COC(=O)c1ccccc1OC(C)=O
[1]
  IC50: > 100 µM

## COc1cccc(/C=C/C=O)c1OC(=O)c1ccccc1OC(C)=O
[1]
  IC50: 17.6 µM

## COc1ccc(/C=C/C=O)c(OC(=O)c2ccccc2OC(C)=O)c1
[1]
  IC50: 15.8 µM

## CC(=O)Oc1ccccc1C(=O)Oc1ccc(C)cc1/C=C/C=O
[1]
  IC50: 8.5 µM

## O=c1[nH]cc(F)c(=O)[nH]1 [FLUOROURACIL]
[1]
  IC50: 28.9 µM
[3]
  IC50: 33 µM
[4]
  IC50: 35.7 µM

## CC(=O)Oc1ccccc1C(=O)O [ASPIRIN]
[1]
  IC50: > 100 µM
[5]
  IC50: 15.6 µM

## CC(=O)Oc1ccccc1C(=O)Oc1ccc(F)cc1/C=C/C=O
[1]
  IC50: 2.6 µM
[3]
  IC50: 4.3 µM
[4]
  IC50: 30.7 µM
[6]
  Ratio IC50: 11
[7]
  selectivity ratio: 11
[8]
  selectivity ratio: 7
[9]
  Activity: 47%
[10]
  Activity: Non-Toxic
[11]
  Activity: Dose-dependent effect
[12]
  Activity: 43.17%
[13]
  Activity: 35.89%
[14]
  Activity: 20.94%
[15]
  Activity: 48.66%
[16]
  Activity: 38.71%
[17]
  Activity: 12.63%
[18]
  Activity: 51.62%
[19]
  Activity: 36.15%
[20]
  Activity: 12.23%
[21]
  Activity: Dose-dependent effect
[22]
  Activity: 8.69%
[23]
  Activity: 15.56%
[24]
  Activity: 15.84%
[25]
  Activity: 7.4%
[26]
  Activity: 5.58%
[27]
  Activity: Dose-dependent effect
[28]
  Activity: Dose-dependent effect
[29]
  Activity: 18.67%
[30]
  Activity: 25.07%
[31]
  Activity: 47.83%
[32]
  Activity: 5.42%
[33]
  Activity: 17.03%
[34]
  Activity: 27.71%

## COc1ccc(OC(=O)c2ccccc2OC(C)=O)c(/C=C/C=O)c1
[1]
  IC50: 9.3 µM

## CC(=O)Oc1ccc(F)cc1/C=C/C=O
[1]
  IC50: 10.5 µM

## CC(=O)Oc1ccccc1C(=O)Oc1ccc(Br)cc1/C=C/C=O
[1]
  IC50: 5.6 µM

## CC(=O)Oc1ccccc1C(=O)Oc1ccc(Cl)cc1/C=C/C=O
[1]
  IC50: 4.3 µM
